Results on nine compounds are retold here after ChEMBL document CHEMBL4017549, “Structural Basis of Inhibition of ERα-Coactivator Interaction by High-Affinity N-Terminus Isoaspartic Acid Tethered Helical Peptides” (J Med Chem, 2017).

Molecules are shown by their SMILES. The source made the active and inactive calls. The rule behind the calls is not given here. Bridge positions count the residues as written; N and C are the ends. Square brackets hold non-standard residues; d marks the D form. Side chains are listed from the residue outwards. Peptide text beside a SMILES is read from it. * marks the point of attachment. ξ: configuration not given here. FITC = O=C1OC2(c3ccc(O)cc3Oc3cc(O)ccc32)c2ccc(NC(=S)*)cc21; ξtBuAla = CC(C)(C)CC(N)C(=O)O; ξD = NC(CC(=O)O)C(=O)O; ξDap = NCC(N)C(=O)O; βAla = NCCC(=O)O

In data set [1] the test system is MCF7. The data set is described as follows: Cytotoxicity against human MCF7 cells assessed as cell viability at 20 uM after 24 hrs by MTT assay. The format is functional. Conditions: MCF7, 24 h, read-out: Activity.
The target of data set [2] is T1, Estrogen receptor (Homo sapiens) (UniProt P03372).
T1 sequence (whole entry): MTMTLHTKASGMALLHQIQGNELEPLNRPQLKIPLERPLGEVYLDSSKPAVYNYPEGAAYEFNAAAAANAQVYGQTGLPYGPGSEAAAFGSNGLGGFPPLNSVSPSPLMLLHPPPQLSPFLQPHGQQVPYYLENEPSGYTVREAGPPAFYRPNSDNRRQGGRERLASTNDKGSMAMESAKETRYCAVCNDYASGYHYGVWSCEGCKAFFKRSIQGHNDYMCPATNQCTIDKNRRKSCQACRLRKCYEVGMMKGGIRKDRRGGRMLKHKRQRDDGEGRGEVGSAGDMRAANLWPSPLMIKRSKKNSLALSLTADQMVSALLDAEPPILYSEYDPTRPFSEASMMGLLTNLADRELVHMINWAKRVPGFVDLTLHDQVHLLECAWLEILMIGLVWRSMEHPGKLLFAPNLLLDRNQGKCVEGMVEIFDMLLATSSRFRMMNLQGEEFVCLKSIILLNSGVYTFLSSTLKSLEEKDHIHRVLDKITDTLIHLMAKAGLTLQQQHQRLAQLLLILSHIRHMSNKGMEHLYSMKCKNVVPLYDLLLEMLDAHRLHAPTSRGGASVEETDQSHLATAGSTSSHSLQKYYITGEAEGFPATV
The data set is described as follows: Binding affinity to recombinant human GFP-fused ERalpha LBD (301 to 553 residues) expressed in Escherichia coli BL21(DE3) after 40 mins in presence of 17beta-estradiol by fluorescence polarization assay. Conditions: in the assay text read “ERalpha LBD” for “GFP-fused ERalpha LBD”.

The nature of data set [3]: Drug uptake in human MCF7 cells assessed per million cells at 5 uM after 3 hrs by FACS analysis. It is filed as ADME, cell-based. Conditions: mcf7, 3 h. In short, it runs like this:
(§1)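 Adherent cells seeded overnight, then exposed to 5 μM FITC-labelled peptide or DMSO in FBS-free medium, 3 h, 37 °C. After PBS washes (three), about 10000 cells per sample analysed by flow cytometry; mean cellular fluorescence intensity calculated. More than two independent experiments, SEM.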

Data set [4] in a line: Drug uptake in human U2OS cells assessed per million cells at 5 uM after 3 hrs by FACS analysis. It is filed as ADME, cell-based. The method in brief: as §1
In data set [5] the target is T1, Estrogen receptor (Homo sapiens). The data set is described as follows: Binding affinity to recombinant human GFP-fused ERalpha LBD (301 to 553 residues) expressed in Escherichia coli BL21(DE3) in presence of ERalpha inhibitor 4-hydroxytamoxifen by ITC. In short, it runs like this:
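ITC at 25 °C. 50 μM peptide injected in 2 μL steps into 5 μM ERα LBD in 50 mM Tris pH 8.0, 150 mM NaCl, 1 mM TCEP containing 0.1 mM 4-hydroxytamoxifen instead of estradiol. Isotherm fitted.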

The target is the same in data set [6]. The data set is described as follows: Binding affinity to recombinant human GFP-fused ERalpha LBD (301 to 553 residues) expressed in Escherichia coli BL21(DE3) in presence of 17beta-estradiol by ITC. The method in brief:
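ITC at 25 °C. 2 μL injections of 50 μM peptide into 5 μM ERα LBD in 50 mM Tris pH 8.0, 150 mM NaCl, 1 mM TCEP, 0.1 mM 17β-estradiol. Binding isotherm fitted for affinity.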

Data set [7] has the same target. The data set is described as follows: Inhibition of ERalpha in human MCF7 cells assessed as downregulation of 17beta-estradiol-mediated pS2 mRNA expression at 5 uM preincubated for 4 hrs followed by 17beta-estradiol addition measured after 16 hrs by quantitative RT-PCR analysis. It is filed as cell-based. In short, it runs like this:
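MCF-7 cells hormone-depleted 72 h in phenol red-free DMEM with 5% charcoal-treated serum, given peptides or DMSO for 4 h, then 100 nM 17β-estradiol or DMSO for 16 h. pS2 mRNA measured by quantitative RT-PCR, normalized to β-actin. Three independent experiments, mean ± SEM.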

The target is the same in data set [8]. Briefly: Inhibition of recombinant human GFP-fused ERalpha LBD (301 to 553 residues) expressed in human […] cells assessed as downregulation of 17beta-estradiol-induced transcription at 5 uM preincubated for 4 hrs followed by E2 addition measured after 20 hrs by dual luciferase reporter gene assay. It is filed as cell-based. In short, it runs like this: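 U2OS cells in phenol red-free DMEM with 10% charcoal-stripped FBS, transfected 4 h with pEGFP-C1-ERα, 3XERE firefly luciferase reporter and pRL-TK Renilla plasmids. Peptides for 4 h, then 10 nM E2 or DMSO for 20 h. Lysates read by dual-luciferase; firefly normalized to Renilla, then to DMSO-treated control. SEM from more than two independent experiments.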

On to `CC[C@H](C)[C@@H]1NC(=O)C[C@H](NC(=O)[C@H](CCCNC(=N)N)NC(=O)CCNC(=O)[C@H](Cc2c[nH]c3ccccc23)NC(C)=O)C(=O)NCC(C(=O)N[C@@H](CCCNC(=N)N)C(=O)NC(CC(C)(C)C)C(=O)N[C@@H](CC(C)C)C(=O)N[C@@H](CCC(N)=O)C(N)=O)NC(=O)[C@H](CC(C)C)NC1=O` (some centres not stated), for which the viability at 20 µM in data set [1] was 53.9%.
`CC[C@H](C)[C@@H]1NC(=O)C[C@H](NC(=O)[C@H](CCCNC(=N)N)NC(=O)CCNC(=S)Nc2ccc3c(c2)C(=O)OC32c3ccc(O)cc3Oc3cc(O)ccc32)C(=O)NCC(C(=O)N[C@@H](CCCNC(=N)N)C(=O)NC(CC(C)(C)C)C(=O)N[C@@H](CC(C)C)C(=O)N[C@@H](CCC(N)=O)C(N)=O)NC(=O)[C@H](CC(C)C)NC1=O` (some centres not stated): the outcome in data set [2] and in data set [6] was Active. Moreover, the Drug uptake entry in data set [3] and in data set [4] was “Active” in each case. The outcome in data set [5] was inactive.
For the compound `CC[C@H](C)[C@@H]1NC(=O)C[C@H](NC(=O)[C@H](CCCNC(=N)N)NC(=O)CCNC(=O)[C@H](Cc2c[nH]c3ccccc23)NC(C)=O)C(=O)NCC(C(=O)N[C@@H](CCCNC(=N)N)C(=O)N[C@@H](CC(C)C)C(=O)N[C@@H](CC(C)C)C(=O)N[C@@H](CCC(N)=O)C(N)=O)NC(=O)[C@H](CC(C)C)NC1=O` (some centres not stated), in data set [1], the viability at 20 µM was 64.5%.
As for `CC[C@H](C)[C@@H]1NC(=O)C[C@H](NC(=O)[C@H](CCCNC(=N)N)NC(=O)CCNC(=O)[C@H](Cc2c[nH]c3ccccc23)NC(C)=O)C(=O)NCC(C(=O)N[C@@H](CCCNC(=N)N)C(=O)N[C@@H](CC(C)C)C(=O)NC(CC(C)(C)C)C(=O)N[C@@H](CCC(N)=O)C(N)=O)NC(=O)[C@H](CC(C)C)NC1=O` (some centres not stated), the viability at 20 µM in data set [1] worked out at 43.1%.
On to `CC[C@H](C)[C@@H]1NC(=O)C[C@H](NC(=O)[C@H](CCCNC(=N)N)NC(=O)CCNC(=S)Nc2ccc3c(c2)C(=O)OC32c3ccc(O)cc3Oc3cc(O)ccc32)C(=O)NCC(C(=O)N[C@@H](CCCNC(=N)N)C(=O)N[C@@H](CC(C)C)C(=O)NC(CC(C)(C)C)C(=O)N[C@@H](CCC(N)=O)C(N)=O)NC(=O)[C@H](CC(C)C)NC1=O` (some centres not stated), for which the outcome in data set [2] was Active.
Turning to `CC[C@H](C)[C@@H]1NC(=O)C[C@H](NC(=O)[C@H](CCCNC(=N)N)NC(=O)CCNC(=O)[C@H](Cc2c[nH]c3ccccc23)NC(C)=O)C(=O)NCC(C(=O)N[C@@H](CCCNC(=N)N)C(=O)N[C@@H](CC(C)C)C(=O)N[C@@H](CC(C)C)C(=O)N[C@@H](CCC(N)=O)C(N)=O)NC(=O)C(CC(C)(C)C)NC1=O` (some centres not stated), the viability at 20 µM in data set [1] turned out to be 53.9%.
Take `CC[C@H](C)[C@@H]1NC(=O)C(NC(=O)[C@H](CCCNC(=N)N)NC(=O)CCNC(=S)Nc2ccc3c(c2)C(=O)OC32c3ccc(O)cc3Oc3cc(O)ccc32)CNC(=O)C(CC(=O)N[C@@H](CCC(N)=O)C(=O)NC(CC(C)(C)C)C(=O)N[C@@H](CCCNC(=N)N)C(=O)NC(CC(C)(C)C)C(N)=O)NC(=O)C(CC(C)(C)C)NC1=O` (stereo partly drawn) ({FITC-βAla}-R[ξDap]I[ξtBuAla][ξD]([Gln-ξtBuAla-Arg-ξtBuAla-NH2]); lactam 2-C): the outcome in data set [2] was inactive. For the same compound, the Drug uptake entry in data set [3] and in data set [4] was “Active” each time.
As to `CC[C@H](C)[C@@H]1NC(=O)C(NC(=O)[C@H](CCCNC(=N)N)NC(=O)CCNC(=O)[C@H](Cc2c[nH]c3ccccc23)NC(C)=O)CNC(=O)C(CC(=O)N[C@@H](CCC(N)=O)C(=O)NC(CC(C)(C)C)C(=O)N[C@@H](CCCNC(=N)N)C(=O)NC(CC(C)(C)C)C(N)=O)NC(=O)C(CC(C)(C)C)NC1=O` (stereo partly drawn) (Ac-W[βAla]R[ξDap]I[ξtBuAla][ξD]([Gln-ξtBuAla-Arg-ξtBuAla-NH2]); lactam 4-C), the viability at 20 µM in data set [1] was found to be 79.2%. Moreover, the inhibition entry in data set [7] and in data set [8] was “inactive” each time.
Regarding `CC[C@H](C)[C@@H]1NC(=O)C[C@H](NC(=O)[C@H](CCCNC(=N)N)NC(=O)CCNC(=S)Nc2ccc3c(c2)C(=O)OC32c3ccc(O)cc3Oc3cc(O)ccc32)C(=O)NCC(C(=O)N[C@@H](CCCNC(=N)N)C(=O)N[C@@H](CC(C)C)C(=O)N[C@@H](CC(C)C)C(=O)N[C@@H](CCC(N)=O)C(N)=O)NC(=O)C(CC(C)(C)C)NC1=O` (some centres not stated), the result in data set [2] was Active.
